Screens (PubChem)
The sample as a whole holds a higher share of hits than the screen did.
697 NFkB inh: inhibitors of the PMA/ionomycin-induced NF-kB reporter in 697 B cells; 697 B-cell NF-kB luciferase reporter, 16 h; inhibition, % at 4 µM; hit rate 0.33% among 330,000; AID 435022; in the data active means inhibition above about 35%
UPR CHOP act: apoptotic UPR (CHOP) activation. hit rate 0.34% among 330,000. CHO-CHOP luciferase reporter, luminescence; percent of tunicamycin response over DMSO baseline. activation, % at 10 µM;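 active means at 10 µM dose, activation of 40% or more, normalized to positive control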;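 further: 100% = tunicamycin at 10 µg/mL and 0% = DMSO alone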
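System: CHO CHOP reporter cells. Amount: 500 cells per well. Buffer or medium: F12 medium, 10% FBS. Compound dosing: one dose, 10 µM in 0.5% DMSO. Incubation: 6 h compound exposure at 37 °C after overnight seeding. Technique: Steady-Glo luciferase luminescence. Benchmarks: tunicamycin and DMSO controls.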
Jurkat NFkB inh: lowers PMA/ionomycin-induced NF-kB signal in Jurkat cells | PMA/ionomycin-induced NF-kB luciferase reporter, luminescence | inhibition, % at 4 µM | hit rate 0.53% among 330,000 | AID 435003; in the data active means inhibition above about 50%
CHOP inh: blocks CHOP induction under ER stress; CHO-K1 CHOP-promoter luciferase, tunicamycin-induced, 15-18 h; inhibition, % at 10 µM; hit rate 3.8% among 220,000;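 active means compounds that reduced the stress-induced luciferase reporter signal by more than about 70% of percent inhibition, limit read from the data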;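 further: 0% = tunicamycin plus vehicle and 100% = wells without tunicamycin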
UPR XBP1 act: activators of adaptive arm of unfolded protein response (XBP1); activation, % at 20 µM; AID 463104; hit rate 0.33% among 330,000; CHO-XBP1 luciferase reporter, IRE1-XBP1 UPR activation, luminescence; percent of tunicamycin response, DMSO as zero;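 active means versus positive control, 20 µM dose yields 30% or more activation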;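 further: 100% = tunicamycin at 10 µg/mL and 0% = DMSO only wells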
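Test system: CHO-XBP1 luciferase reporter cells | Buffer or medium: Serum-containing F12 medium, 10% FBS | Schedule: 6 h compound exposure at 37 °C, 5% CO2 | Detection: Steady-Glo luciferase glow luminescence, 10 min after reagent addition | Read-out basis: Activation, % of tunicamycin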
Jurkat NFkB conf: lowers PMA/ionomycin-induced NF-kB signal in Jurkat cells | inhibition, % at 4 µM | AID 435020 | hit rate 27% among 2,700 | Jurkat NF-kB luciferase, 16 h | shares compounds with Jurkat NFkB inh;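 active means inhibition reaching about 45% at 4 µM in either replicate, limit read from the data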;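 further: plate controls were PMA/ionomycin stimulated DMSO wells for no effect and unstimulated DMSO wells for full effect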
* marks the source's active call; other numbers are inactive results; x = no result shown.

SMILES	697 NFkB inh	UPR CHOP act	Jurkat NFkB inh	CHOP inh	UPR XBP1 act	Jurkat NFkB conf
CCOc1ccc(C(=O)COC(=O)c2cc([N+](=O)[O-])ccc2N2CCOCC2)cc1	-23	3	53*	x	-5	7
CC[n+]1c(/C=C/c2c[nH]c3ccccc23)ccc2cc(C)ccc21	-59	21	93*	75*	16	30
Cc1ccccc1COC(=O)c1cc([N+](=O)[O-])ccc1N1CCOCC1	1	-1	35	x	-2	x
COc1ccccc1/C=N/NS(=O)(=O)c1ccccc1	-20	0	91*	x	-2	9
Cc1ccc(C(=O)NC(=S)Nc2cc(C(F)(F)F)ccc2Cl)cc1	-3	1	-6	12	7	x
COc1ccc2c(c1)N(C)/C(=C/c1cccc[n+]1C)S2	-26	-2	61*	x	-1	11
Cc1ccc(NC(=S)Nc2ccc(OC(F)F)c(Cl)c2)cc1F	4	1	5	62	-5	x
Nc1nc(-c2ccccc2)nc2sc3c(c12)CCCC3	-244	10	-162	49	4	-156
CC(=O)c1sc2c(c1OC(=O)c1ccc(Cl)cc1Cl)c(=O)n(-c1ccccc1)c(=S)n2-c1ccccc1	-15	15	69*	12	8	87*
CSc1ccc(COC(=O)c2cc([N+](=O)[O-])ccc2N2CCOCC2)cc1	-85	2	81*	x	5	66*
CNC(=O)/C(C#N)=C/c1cn(CC(=O)NCc2ccco2)c2ccccc12	-3	0	-13	24	-2	x
CN1CCN(c2ccc(NC(=O)c3sc4ccccc4c3Cl)cc2)CC1	-176	2	-179	26	-5	-60
Fc1ccc(-n2nnc(-c3cccnc3Cl)n2)cc1	-152	4	-152	-25	-2	-76
Cc1cc(C)c2[nH]c(C)c(CN3CCCCCC3)c(=O)c2c1	20	-1	-16	x	-3	x
COCCN(C(=O)COC(=O)CCCOc1ccc(OC)cc1)c1c(N)n(Cc2ccccc2)c(=O)[nH]c1=O	13	-1	-11	x	-2	x
CCC(=NCCc1c(C)[nH]c2ccc(C)cc12)C1=C(O)CC(c2ccccc2)CC1=O (centres undefined)	-22	2	64*	-5	8	10
O=C(c1cc(S(=O)(=O)N2CCOCC2)ccc1Cl)N1CCCCC1CO (centres undefined)	15	-1	4	x	-1	x
O=C(CCCc1ccccc1)NC1CCSC1=O (centres undefined)	8	0	-11	6	0	x
O=C1CCCc2nc(N3CCc4ccccc43)ncc21	-231	-1	-179	-14	3	-120
CC(C)=NOCC(=O)Nn1c(COc2ccccc2)nc2ccccc2c1=O	2	-2	3	x	-3	x
Nc1c(C(=O)Nc2ccc3c(c2)OCCO3)nnn1Cc1ccc(Br)cc1	-190	8	-200	x	9	-112
COc1ccc(S(=O)(=O)n2cccc2)cc1OC	-9	2	7	x	-3	x
O=C(Nc1ccc(N2CCCCC2)cc1)c1ccc(F)cc1F	-202	0	-175	-15	-3	-69
CN1C(C(=O)NCc2ccco2)=CC(c2ccc(F)cc2)=NS1(=O)=O	-7	0	8	x	-2	x
CCOC(=O)c1c(C)[nH]c(N=Nc2cccc(OC)c2)c1C	-174	2	-209	64	2	-39
SMILES	697 NFkB inh	UPR CHOP act	Jurkat NFkB inh	CHOP inh	UPR XBP1 act	Jurkat NFkB conf
CCc1cccc(CC)c1NC(=O)CN1CCN(S(=O)(=O)c2ccccc2)CC1	-50	0	2	x	-1	x
Cc1ccccc1OCCn1cc(/C=C(\C#N)C(=O)NCc2ccco2)c2ccccc21	-7	-4	0	39	-5	x
Cc1ccc(S(=O)(=O)N(C)CC(=O)NCCCn2ccnc2)cc1	9	2	10	x	2	x
CCn1c2c(c(=N)c3c1CCC3)CCCC2	-9	-1	41	-2	-3	x
COc1ccccc1CNC(=O)CN1C(=O)NC2(CCCc3ccccc32)C1=O (centres undefined)	11	-1	-1	x	-5	x
CCc1nc(NC(C)(C)C)c2cnn(-c3ccccc3)c2n1	-59	6	-77	8	0	x
Cc1ncsc1C(=O)Nc1cccc(C(F)(F)F)c1	7	2	-8	x	1	x
C=C(C)COc1ccc(-c2[nH]ncc2-c2ccc(Br)cc2)c(O)c1	-22	27	59*	106*	0	8
NC1=NC2(CCCCC2)N=C(Nc2ccc(F)cc2F)N1	3	-2	4	2	-1	x
CCCCCN1C=CC(=C2C(=O)c3ccccc3C2=O)C=C1	-18	-10	60*	98*	-12	40
Cc1ccc(-c2nc(C#N)c(N3CCC(C(N)=O)CC3)o2)cc1	12	1	3	x	-1	x
CCOc1ccccc1C1CC(=O)Nc2cc3c(cc21)OCO3 (centres undefined)	-1	-3	63*	x	4	60*
COc1ccc(Cn2c3ccc(OC)cc3c3nc4ccccc4nc32)cc1	-7	-1	16	58	0	x
Cn1cc(C(=O)N/N=C/c2c(O)ccc3ccccc23)ccc1=O	14	-2	59*	57	-4	76*
CCOc1cccc(/C=N/Nc2ccc(S(=O)(=O)N(CC)CC)cn2)c1O	-34	-1	60*	52	0	46
N#CCC(CNc1ncc(C(F)(F)F)cc1Cl)OC(=O)c1c(F)cccc1F (centres undefined)	-3	-2	75*	x	-2	21
CCCC[C@@H](CN[C@H](C)CNC)NCC1CCC(C(C)(C)C)CC1 (some centres undefined)	19	8	53*	x	11	26
O=C(NC(=S)Nc1cc([N+](=O)[O-])ccc1O)c1ccc2c(c1)OCO2	-246	1	-103	x	-3	x
CC1=CC(C)(C)N(S(=O)(=O)c2ccc(C)cc2)c2cc(C)ccc21	-95	1	50*	x	21	53*
Cc1ccc(NCCC(=O)c2cccs2)cc1	-93	5	-113	-30	1	x
CC(=O)Nc1ccc2nc(NC(=O)c3cccs3)sc2c1	-147	2	-96	-12	-1	x
